Data as given in ChEMBL document CHEMBL5724801, “EUbOPEN Chemogenomics Library - Multiplex” (2024).
Values joined by “and” are separate entries in the source; they are usually repeats but may differ in a detail not shown here. Identical values can stand only once.

Test system: U2OS
Test: Multiplex assay against U2OS
Format: toxicity, cell-based
Details: human
Procedure, shortened: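 Cells stained live at seeding with Hoechst33342, BioTracker Green Microtubule Cytoskeleton Dye, MitoTracker Red and Annexin V Alexa Fluor 680 were imaged on a CQ1 microscope at 37°C and 5% CO2 after compound addition. Their classification by CellPathfinder machine-learning gating ran from Hoechst high-intensity objects versus normal cells, to healthy, pyknosed or fragmented nuclei among normal cells, to mitotic or apoptotic among pyknosed cells. Tubulin, mitochondrial-mass and membrane-permeability phenotypes are per cents of healthy-nucleus cells.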

[1] = 12 h, 1 µM, compound concentration 1 uM
[2] = 12 h, 10 µM, compound concentration 10 uM
[3] = 24 h, 1 µM, compound concentration 1 uM
[4] = 24 h, 10 µM, compound concentration 10 uM
[5] = 48 h, 1 µM, compound concentration 1 uM
[6] = 48 h, 10 µM, compound concentration 10 uM

CCCCC[C@H](O)/C=C/[C@H]1[C@H](O)CC(=O)[C@@H]1CCCCCCC(=O)O [ALPROSTADIL]
Population Apoptotic (%) [1]: 100% and 77%
Population Fragmented Nuclei (%) [1]: 31% and 11%
Population Healthy Nuclei (%) [1]: 62% and 81%
Population Hoechst High Intensity Objects (%) [1]: 1% and 0%
Population Membrane Permeable-Phenotype (%) [1]: 4% and 9%
Population Mitochondria Different-Phenotype (%) [1]: 2% and 5%
Population Mitotic Cells (%) [1]: 0% and 22%
Population Normal (%) [1]: 98% and 100%
Population Pyknosed Nuclei (%) [1]: 6%
Population Tubulin-Different-Phenotype (%) [1]: 2% and 6%
Total Cell Count [1]: 219 and 132
Population Apoptotic (%) [2]: 71% and 77%
Population Fragmented Nuclei (%) [2]: 23% and 15%
Population Healthy Nuclei (%) [2]: 69% and 75%
Population Hoechst High Intensity Objects (%) [2]: 1% and 2%
Population Membrane Permeable-Phenotype (%) [2]: 1% and 5%
Population Mitochondria Different-Phenotype (%) [2]: 0% and 3%
Population Mitotic Cells (%) [2]: 28% and 22%
Population Normal (%) [2]: 98% and 97%
Population Pyknosed Nuclei (%) [2]: 6% and 8%
Population Tubulin-Different-Phenotype (%) [2]: 0% and 5%
Total Cell Count [2]: 222 and 104
Population Apoptotic (%) [3]: 91% and 87%
Population Fragmented Nuclei (%) [3]: 25% and 14%
Population Healthy Nuclei (%) [3]: 65% and 75%
Population Hoechst High Intensity Objects (%) [3]: 1% and 0%
Population Membrane Permeable-Phenotype (%) [3]: 5% and 8%
Population Mitochondria Different-Phenotype (%) [3]: 2% and 4%
Population Mitotic Cells (%) [3]: 8% and 12%
Population Normal (%) [3]: 98% and 99%
Population Pyknosed Nuclei (%) [3]: 9%
Population Tubulin-Different-Phenotype (%) [3]: 3%
Total Cell Count [3]: 263 and 166
Population Apoptotic (%) [4]: 94% and 100%
Population Fragmented Nuclei (%) [4]: 19% and 12%
Population Healthy Nuclei (%) [4]: 74% and 76%
Population Hoechst High Intensity Objects (%) [4]: 1% and 0%
Population Membrane Permeable-Phenotype (%) [4]: 5% and 4%
Population Mitochondria Different-Phenotype (%) [4]: 0% and 2%
Population Mitotic Cells (%) [4]: 5% and 0%
Population Normal (%) [4]: 98% and 99%
Population Pyknosed Nuclei (%) [4]: 6% and 10%
Population Tubulin-Different-Phenotype (%) [4]: 3% and 1%
Total Cell Count [4]: 271 and 131
Population Apoptotic (%) [5]: 87% and 95%
Population Fragmented Nuclei (%) [5]: 22% and 18%
Population Healthy Nuclei (%) [5]: 68% and 71%
Population Hoechst High Intensity Objects (%) [5]: 2% and 3%
Population Membrane Permeable-Phenotype (%) [5]: 4% and 6%
Population Mitochondria Different-Phenotype (%) [5]: 2% and 5%
Population Mitotic Cells (%) [5]: 12% and 4%
Population Normal (%) [5]: 97% and 96%
Population Pyknosed Nuclei (%) [5]: 9%
Population Tubulin-Different-Phenotype (%) [5]: 2% and 6%
Total Cell Count [5]: 367 and 236
Population Apoptotic (%) [6]: 88% and 100%
Population Fragmented Nuclei (%) [6]: 13% and 11%
Population Healthy Nuclei (%) [6]: 76% and 77%
Population Hoechst High Intensity Objects (%) [6]: 0% and 2%
Population Membrane Permeable-Phenotype (%) [6]: 4% and 6%
Population Mitochondria Different-Phenotype (%) [6]: 0% and 1%
Population Mitotic Cells (%) [6]: 11% and 0%
Population Normal (%) [6]: 99% and 97%
Population Pyknosed Nuclei (%) [6]: 10%
Population Tubulin-Different-Phenotype (%) [6]: 3% and 4%
Total Cell Count [6]: 362 and 165

COC(c1ccccc1)(c1ccccc1)[C@H](Oc1nc(C)cc(C)n1)C(=O)O [AMBRISENTAN]
Population Apoptotic (%) [1]: 95% and 100%
Population Fragmented Nuclei (%) [1]: 26% and 21%
Population Healthy Nuclei (%) [1]: 62% and 72%
Population Hoechst High Intensity Objects (%) [1]: 2%
Population Membrane Permeable-Phenotype (%) [1]: 3% and 8%
Population Mitochondria Different-Phenotype (%) [1]: 0% and 3%
Population Mitotic Cells (%) [1]: 4% and 0%
Population Normal (%) [1]: 97%
Population Pyknosed Nuclei (%) [1]: 10% and 5%
Population Tubulin-Different-Phenotype (%) [1]: 1%
Total Cell Count [1]: 209 and 87
Population Apoptotic (%) [2]: 61% and 100%
Population Fragmented Nuclei (%) [2]: 28% and 19%
Population Healthy Nuclei (%) [2]: 63% and 72%
Population Hoechst High Intensity Objects (%) [2]: 2% and 0%
Population Membrane Permeable-Phenotype (%) [2]: 4%
Population Mitochondria Different-Phenotype (%) [2]: 2% and 0%
Population Normal (%) [2]: 97% and 99%
Population Pyknosed Nuclei (%) [2]: 7%
Population Tubulin-Different-Phenotype (%) [2]: 1% and 0%
Total Cell Count [2]: 232 and 104
Population Apoptotic (%) [3]: 95% and 100%
Population Fragmented Nuclei (%) [3]: 27% and 23%
Population Healthy Nuclei (%) [3]: 63% and 66%
Population Hoechst High Intensity Objects (%) [3]: 0%
Population Membrane Permeable-Phenotype (%) [3]: 4% and 1%
Population Mitochondria Different-Phenotype (%) [3]: 1% and 2%
Population Mitotic Cells (%) [3]: 4% and 0%
Population Normal (%) [3]: 99%
Population Pyknosed Nuclei (%) [3]: 8% and 10%
Population Tubulin-Different-Phenotype (%) [3]: 1%
Total Cell Count [3]: 248 and 111
Population Apoptotic (%) [4]: 84% and 80%
Population Fragmented Nuclei (%) [4]: 25% and 13%
Population Healthy Nuclei (%) [4]: 65% and 77%
Population Hoechst High Intensity Objects (%) [4]: 1% and 0%
Population Membrane Permeable-Phenotype (%) [4]: 7%
Population Mitochondria Different-Phenotype (%) [4]: 2%
Population Mitotic Cells (%) [4]: 16% and 20%
Population Normal (%) [4]: 98% and 100%
Population Pyknosed Nuclei (%) [4]: 9% and 8%
Population Tubulin-Different-Phenotype (%) [4]: 3% and 5%
Total Cell Count [4]: 273 and 115
Population Apoptotic (%) [5]: 89% and 93%
Population Fragmented Nuclei (%) [5]: 17%
Population Healthy Nuclei (%) [5]: 70% and 72%
Population Hoechst High Intensity Objects (%) [5]: 2%
Population Membrane Permeable-Phenotype (%) [5]: 2% and 0%
Population Mitochondria Different-Phenotype (%) [5]: 1%
Population Mitotic Cells (%) [5]: 10% and 6%
Population Normal (%) [5]: 97%
Population Pyknosed Nuclei (%) [5]: 11% and 10%
Population Tubulin-Different-Phenotype (%) [5]: 0%
Total Cell Count [5]: 333 and 151
Population Apoptotic (%) [6]: 87% and 81%
Population Fragmented Nuclei (%) [6]: 21% and 13%
Population Healthy Nuclei (%) [6]: 68% and 79%
Population Hoechst High Intensity Objects (%) [6]: 3% and 0%
Population Membrane Permeable-Phenotype (%) [6]: 4% and 2%
Population Mitochondria Different-Phenotype (%) [6]: 2% and 0%
Population Mitotic Cells (%) [6]: 12% and 18%
Population Normal (%) [6]: 96% and 100%
Population Pyknosed Nuclei (%) [6]: 10% and 6%
Population Tubulin-Different-Phenotype (%) [6]: 3% and 2%
Total Cell Count [6]: 388 and 174
